UBC13 inh = human UBC13 polyubiquitination inhibition | P61088 | UBC13 polyubiquitin chain formation, TR-FRET | inhibition, % at 20 µM | hit rate 0.47% among 330,000 | AID 485273; in the data active = inhibition above about 45%, passing the limit was not always enough
Target sequence (P61088 whole entry, looked up): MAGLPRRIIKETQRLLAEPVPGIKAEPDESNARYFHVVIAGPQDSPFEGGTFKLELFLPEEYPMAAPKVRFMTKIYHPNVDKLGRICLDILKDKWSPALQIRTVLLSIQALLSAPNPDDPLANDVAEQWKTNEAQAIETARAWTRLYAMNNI
UCH37 inh = inhibitors of human deubiquitinating enzyme UCH37 | Q9Y5K5 | hit rate 0.33% among 330,000 | inhibition, % (concentration not given with the values) | purified proteasome/UCH37, Ub-AMC cleavage fluorescence | AID 588478;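 active = mean inhibition over replicate wells above about 20%, limit read from the data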
Target sequence (Q9Y5K5 whole entry, looked up): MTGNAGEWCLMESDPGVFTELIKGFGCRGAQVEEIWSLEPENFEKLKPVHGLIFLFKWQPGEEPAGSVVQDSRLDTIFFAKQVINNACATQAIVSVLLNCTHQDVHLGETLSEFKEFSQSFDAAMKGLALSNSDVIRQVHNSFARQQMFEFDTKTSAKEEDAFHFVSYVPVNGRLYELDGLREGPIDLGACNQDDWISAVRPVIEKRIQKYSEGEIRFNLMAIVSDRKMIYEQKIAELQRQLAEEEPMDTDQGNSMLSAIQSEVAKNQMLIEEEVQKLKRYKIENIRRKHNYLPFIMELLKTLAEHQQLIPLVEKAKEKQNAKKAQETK
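Material: Human UCH37 enzyme supplied as purified proteasome complex | Schedule: 30 min compound-proteasome preincubation then 25 min substrate reaction, room temperature | Detection: AMC fluorescence from Ub-AMC cleavage, excitation 355 nm, emission 460 nm | Benchmarks: Wells without proteasome as full block, compound-free enzyme plus substrate as uninhibited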
Apaf-1 inh = inhibitors of human Apaf-1 apoptosome | O14727 | reconstituted apoptosome caspase-3 activity, DEVD-Rh110 fluorescence | inhibition, % at 20 µM | hit rate 0.71% among 330,000 | AID 489030; active = inhibition of at least 40% at 20 µM
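System – cell-free apoptosome with Apaf-1, procaspase-3 and caspase-9 · Buffer or medium – pH 7.5 Hepes buffer with CHAPS, BSA, DTT · Also added – cytochrome c with DEVD-Rh110 · Times – 30 min compound preincubation, 50 min activation, room temperature · Technique – Rh110 fluorescence intensity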
PREPL inh = human PREPL enzyme inhibition | Q4J6C6 | recombinant PREPL, fluorescence polarization activity-based probe | inhibition, % at 5.96 µM | hit rate 0.68% among 320,000; in the data active = inhibition above about 43%
Apaf-1 inh conf2 = confirmation of Apaf-1 inhibitors; reconstituted apoptosome, caspase-3 DEVD-Rh110 fluorescence; inhibition, % at 20 µM; hit rate 25% among 1,800; AID 504614; shares compounds with Apaf-1 inh;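 active = mean inhibition of at least 40% at 20 µM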
Rh110 interf inh = counter-screen for Apaf-1 inhibitors: fluorescence interference; activation (fluorescence interference), % at 20 µM; 1,800 tested, under 10 active; AID 504615; shares compounds with Apaf-1 inh; Rh110 fluorescence interference, quenched caspase reaction;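 active = signal rise of 40% or more at 20 µM, treated as a fluorescence artifact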
Apaf1 inh interf = shows fluorescence interference in the Apaf-1 inhibitor assay format; shares compounds with Apaf-1 inh; fluorescence interference counterscreen, Apaf-1 assay format; IC50, µM; 460 tested, under 10 active; call rule not given here
Hits are given with their value; – = inactive; · = no result given. Compounds with a hit are over-represented: about 1.5% of the library has one in this group of screens.

SMILES	UBC13 inh	UCH37 inh	Apaf-1 inh	PREPL inh	Apaf-1 inh conf2	Rh110 interf inh	others
Cc1ccc(O)c(CNc2cccc3cccnc23)c1	–	–	93.4	–	–	–
CN1CCN(c2cc3c(c4c2[nH]c2ccccc24)C(=O)CC(C)(C)C3)CC1	–	–	50.4	–	–	–
S=C(Nc1ccc2nsnc2c1)N1CCCC1	–	–	98.4	–	–	–
COc1cc(C=NNC(=O)c2ccc(C)nc2)cc([N+](=O)[O-])c1O	·	–	·	·	·	·
CCCn1c(=O)c(C(=O)OCC)c(O)c2cc(Br)ccc21	–	–	–	–	·	·
Cc1ccccc1OCc1nc2ccccc2c(=O)n1N=Cc1cccc([N+](=O)[O-])c1	·	–	·	·	·	·
CCN(CC)C(=O)[C@H]1C[C@H](CC(=O)NCc2cccc(C(F)(F)F)c2)C(=O)N2CCc3c([nH]c4ccc(Cl)cc34)[C@]12C	·	–	46.4	·	–	–
O=C(NC1CCCc2ccccc21)C1CCN(c2c3c(nc4ncnn24)CCC3)CC1 (stereo not drawn)	–	–	–	–	·	·
Cc1sc2ncnc(N3CCC(C(=O)N(C)CC(=O)Nc4ccccc4Cl)CC3)c2c1C	–	–	59.9	–	–	–
CSc1nncc(/C(C)=N\Nc2cccc(C)c2)n1	–	·	60.5	–	–	–
Oc1c(Br)cc(Br)cc1CNc1cccc2cccnc12	–	–	92.1	–	59.1	–	Apaf1 inh interf=–
COc1ccccc1OCC(=O)NN=C1SCC(=O)N1Cc1ccccc1	·	–	·	·	·	·
CCN(C(=O)CSc1nnc(-c2ccccc2)n1C)C1CCS(=O)(=O)C1 (stereo not drawn)	–	–	–	–	·	·
Oc1ccc(Br)cc1CNc1cccc2cccnc12	–	·	90.4	–	47.7	–	Apaf1 inh interf=–
O=C1C2C3C=CC(CC3)C2C(=O)N1N=Cc1ccco1 (stereo not drawn)	·	–	·	·	·	·
CC1(C)Cc2cccc(OCC(=O)N3CCN(c4cccc(C(F)(F)F)c4)CC3)c2O1	–	–	44.6	–	44.9	–	Apaf1 inh interf=–
O=C(c1ccc(Cl)c(S(=O)(=O)N2CCCCCC2)c1)N1CCCC(C(F)(F)F)C1 (stereo not drawn)	–	–	59.6	–	–	–
COc1ccc(CNC(=O)c2c(C)oc3c2C(=O)c2ccccc2C3=O)cc1	–	–	67.2	–	71.4	–	Apaf1 inh interf=–
CC(=NNC(=O)c1ccncc1)c1c[nH]c2ccccc12	·	–	·	·	·	·
O=C(NNC1=NS(=O)(=O)c2ccccc21)c1ccccc1	–	–	–	–	·	·
CSc1ccc(C=NNC(=O)COc2ccc(Br)cc2Cl)cc1	·	–	·	·	·	·
Cc1ccc2[nH]c(C(=O)NN=Cc3ccc([N+](=O)[O-])cc3)c(C)c2c1	·	–	·	·	·	·
COc1ccc(NC(=O)CN(C)C(=O)C2CSC3(C)CCC(=O)N23)cc1 (stereo not drawn)	–	–	42.7	–	–	–
Cc1ccc(C(=O)NCC(=O)N2CCCCCCC2)cc1	–	–	60.6	–	–	–
Nc1nonc1-n1nnc(C(=O)NN=Cc2ccncc2)c1-c1cccs1	·	–	·	·	·	·
SMILES	UBC13 inh	UCH37 inh	Apaf-1 inh	PREPL inh	Apaf-1 inh conf2	Rh110 interf inh	others
Cc1nc(SCc2ccc(O)c([N+](=O)[O-])c2)n[nH]1	–	·	–	–	·	·
Oc1cc(NCCN2CCOCC2)cc2cccnc12	–	–	92.3	–	79.6	–	Apaf1 inh interf=–
CCOC(=O)c1cc(C(=O)c2cccs2)n2ccc(C(C)=O)cc12	–	–	42.3	–	–	–
Nc1nonc1-n1nnc(C(=O)NN=Cc2ccccc2)c1CSc1ccc(Cl)cc1	·	–	·	·	·	·
CCN(CC)C(=O)[C@H]1CC(CC(=O)NCCCN(C)C)C(=O)N2CCc3c([nH]c4ccccc34)[C@]12C (stereo partly drawn)	–	–	43.9	–	–	–
Cc1nc2ccc(C(=O)NN=Cc3ccc(O)cc3)cc2[nH]1	·	–	·	·	·	·
O=C1C(Cl)=C(NCCCN2CCOCC2)C(=O)c2ccccc21	·	–	·	·	·	·
COC(CN(C(=O)CCl)C(C(=O)NC1CCCCC1)c1ccc(Cl)cc1)OC (stereo not drawn)	–	–	–	–	·	·
COc1cccc(CNc2cccc3cccnc23)c1O	–	–	71.5	–	–	–
Cc1ccnc2c1ccc1cccnc12	–	–	–	·	·	·
COc1cc2nc(Nc3ccc(F)cc3)nc(N)c2cc1OC	–	–	–	–	·	·
CC(=O)c1ccc(N2CCN(S(=O)(=O)c3ccc4c5c3CC(=O)N5CC(C)S4)CC2)cc1 (stereo not drawn)	–	–	55.7	–	42.0	–	Apaf1 inh interf=–
C[C@H](CCC(=O)O)[C@H]1CC[C@H]2[C@@H]3[C@H](O)C[C@@H]4C[C@H](O)CC[C@]4(C)[C@H]3CC[C@]12C	–	–	–	–	·	·
O=C(/C=C/c1ccccc1)N1CCC(c2ccccc2)C1 (stereo not drawn)	–	–	–	–	·	·
CCC(C)=NNc1nc(-c2cc3cc(OC)ccc3oc2=O)cs1	·	–	·	·	·	·
C#CCOCCOCCOCCNc1nc(N2CCN(C(=O)[C@H]([C@@H](C)CC)n3cc([C@@H](N)CO)nn3)CC2)nc(N2CCN(C(=O)[C@H](CCCCN)n3cc([C@@H](N)C(C)CC)nn3)CC2)n1 (stereo partly drawn)	–	–	–	–	·	·
CSc1nncc(/C(C)=N\Nc2ccccc2)n1	–	·	70.4	–	–	–
N#Cc1c(Nc2ccccc2)c(C=NNCCO)c[nH]c1=O	·	–	·	·	·	·
CSc1ccc(C=NN(C)S(=O)(=O)c2ccc(C)cc2)cc1	·	–	·	·	·	·
CC(CCc1oc2c(Br)cc(Br)cc2c1-c1ccc(C)o1)=NO	·	–	·	·	·	·
CCCCC(C(=O)O)C(C)CC(=O)Nc1cccc(C(=O)O)c1 (stereo not drawn)	–	–	–	–	·	·
Cc1cccc(NC(=S)NN=Cc2cccn2Cc2ccc(F)cc2)c1	·	–	·	·	·	·
C#CCOCCOCCOCCNc1nc(N2CCN(C(=O)[C@H](CCCCN)n3cc(CCCC)nn3)CC2)nc(N2CCN(C(=O)[C@H](CCCCN)n3cc(CCCC)nn3)CC2)n1	–	–	49.6	–	–	–
Cn1cccc1C=NNC(=O)c1cccc(OC(F)(F)C(F)F)c1	·	–	·	·	·	·
O=C(c1ccc2ncsc2c1)N1CCCC(C(F)(F)F)C1 (stereo not drawn)	–	–	42.3	–	–	–
SMILES	UBC13 inh	UCH37 inh	Apaf-1 inh	PREPL inh	Apaf-1 inh conf2	Rh110 interf inh	others
Cc1[nH]c2ccccc2c1/C=N/Nc1nc2ccccc2[nH]1	–	·	–	53.0	–	–
CC1=NN(c2ccccc2)C(=O)/C1=C\c1cc(C)n(C)c1C	–	–	–	–	·	·
C[C@H](NC(=O)OC(C)(C)C)C(=O)NN=Cc1ccc2nccnc2c1	·	–	·	·	·	·
CCC1C(=O)N=C(SCC(=O)Nc2nc3ccccc3s2)NC1=O (stereo not drawn)	–	–	69.6	–	–	–
CC/C(=N/Nc1ccccc1C)c1cnnc(SC)n1	–	·	40.7	–	–	–
CCCCCCCCCn1c2c(c(=N)c3c1CCC3)CCC2	–	–	49.7	–	–	–
Cc1ccc(CNc2ccc(O)cc2)cc1	–	–	93.6	·	–	–
C/C(=N/NC(=O)CNc1ccc(C)cc1)c1ccc(Cl)cc1	–	·	–	–	·	·
O=C1C(c2c(O)[nH]c3ccccc23)=Nc2ccccc21	–	–	–	–	·	·
N#CC1=C(N)NC(SCC(=O)O)=C(C#N)C12CCCC2	–	–	–	–	·	·
O=C(NN=Cc1ccccc1[N+](=O)[O-])c1cccs1	·	–	·	·	·	·
